Reference: ChEMBL document CHEMBL4229446, “Development of Novel Monoamine Oxidase-B (MAO-B) Inhibitors with Reduced Blood-Brain Barrier Permeability for the Potential Management of Noncentral Nervous System (CNS) Diseases” (J Med Chem, 2018)

Experiments:
[1] = Cmax in C57BL/6 mouse plasma at 24.5 mg/kg, iv administered as single dose measured 24 hrs by UPLC-MS/MS analysis; assay type: ADME, organism-based; set-up: dose 24.5 mg/kg, route intravenous
In short: (§1)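 21 animals dosed at 0 min, 3 sacrificed at each of 0, 5, 15, 30 min, 1, 4 and 24 h. Plasma was extracted by protein precipitation with phospholipid removal. Brain was weighed, bead-homogenised in 50 mM ammonium formate and extracted in acidified organic solvent. Quantified by UPLC-MS/MS (MRM). Brain ng/g taken as ng/mL. Parameters came from noncompartmental analysis. Kp = AUClast brain/plasma.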

[2] = AUClast in C57BL/6 mouse plasma at 24.5 mg/kg, iv administered as single dose measured 24 hrs by UPLC-MS/MS analysis; assay type: ADME, organism-based; set-up: dose 24.5 mg/kg, time 0 - last, route intravenous; in short: as §1
[3] = Cmax in C57BL/6 mouse brain at 24.5 mg/kg, iv administered as single dose measured 24 hrs by UPLC-MS/MS analysis; assay type: ADME, organism-based; set-up: dose 24.5 mg/kg, route intravenous; in short: as §1
[4] = Cmax in C57BL/6 mouse plasma at 24.5 mg/kg, sc administered as single dose measured 24 hrs by UPLC-MS/MS analysis; assay type: ADME, organism-based; set-up: dose 24.5 mg/kg, route subcutaneous
In short: (§2)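 15 animals dosed, 3 sacrificed at each of 1, 2, 4, 6 and 24 h. Plasma and brain homogenate were extracted and quantified by UPLC-MS/MS. Parameters came from noncompartmental analysis. Values above or below the limit of quantification, or undetected, were omitted. Kp = AUClast brain/plasma.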

[5] = AUClast in C57BL/6 mouse plasma at 24.5 mg/kg, sc administered as single dose measured 24 hrs by UPLC-MS/MS analysis; assay type: ADME, organism-based; set-up: dose 24.5 mg/kg, time 0 - last, route subcutaneous; in short: as §2
[6] = Tmax in C57BL/6 mouse brain at 24.5 mg/kg, sc administered as single dose measured 24 hrs by UPLC-MS/MS analysis; assay type: ADME, organism-based
In short: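 Brain portion homogenised in 50 mM ammonium formate with beads, acidified organic extraction, UPLC-MS/MS. ng/g read as ng/mL. Noncompartmental analysis; values above or below quantification limit, or undetected, excluded.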

[7] = AUClast in C57BL/6 mouse brain at 24.5 mg/kg, sc administered as single dose measured 24 hrs by UPLC-MS/MS analysis; assay type: ADME, organism-based; set-up: dose 24.5 mg/kg, time 0 - last, route subcutaneous; in short: as §2
[8] = Tmax in C57BL/6 mouse plasma at 24.5 mg/kg, po administered as single dose measured 24 hrs by UPLC-MS/MS analysis; assay type: ADME, organism-based
In short: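 Plasma extracted by protein precipitation/phospholipid removal and measured by UPLC-MS/MS (MRM). Parameters by noncompartmental analysis, omitting values outside quantification limits or undetected.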

[9] = Apparent half-life of the terminal disposition phase in C57BL/6 mouse plasma at 24.5 mg/kg, po administered as single dose measured 24 hrs by UPLC-MS/MS analysis; assay type: ADME, organism-based; conditions: read-out: t1/2 lambda z (converted); in short: as §2
[10] = Metabolic stability in mouse liver microsomes assessed as parent compound remaining at 1 uM after 60 mins by UPLC-MS/MS analysis; assay type: ADME, microsome; conditions: liver microsomes, read-out: Stability
In short: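 Compound at 1 μM with 0.5 mg/mL mouse or human liver microsomes in 100 mM potassium phosphate pH 7.4, 3.3 mM MgCl2, 1 mM NADPH, at 37 °C. Started with NADPH; minus-NADPH control run. Stopped at 0, 5, 15, 30, 45 and 60 min with acetonitrile/formic acid plus internal standard. Parent remaining by UPLC-MS/MS, in triplicate.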

[11] = Cmax in C57BL/6 mouse plasma at 23.4 mg/kg, iv administered as single dose measured 24 hrs by UPLC-MS/MS analysis; assay type: ADME, organism-based; set-up: dose 23.4 mg/kg, route intravenous
In short: (§3)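 21 animals dosed at 0 min, 3 killed per time point (0, 5, 15, 30 min, 1, 4, 24 h). Plasma extracted by protein precipitation/phospholipid removal. Brain homogenized in 50 mM ammonium formate, then extracted in acidified organic solvent. Both quantified by UPLC-MS/MS (MRM), brain ng/g taken as ng/mL. Noncompartmental analysis. Kp = AUClast brain/plasma.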

[12] = AUClast in C57BL/6 mouse plasma at 23.4 mg/kg, iv administered as single dose measured 24 hrs by UPLC-MS/MS analysis; assay type: ADME, organism-based; set-up: dose 23.4 mg/kg, time 0 - last, route intravenous; in short: as §3
[13] = Tmax in C57BL/6 mouse brain at 23.4 mg/kg, iv administered as single dose measured 24 hrs by UPLC-MS/MS analysis; assay type: ADME, organism-based; in short: as §3
[14] = Cmax in C57BL/6 mouse brain at 23.4 mg/kg, iv administered as single dose measured 24 hrs by UPLC-MS/MS analysis; assay type: ADME, organism-based; set-up: dose 23.4 mg/kg, route intravenous; in short: as §3
[15] = AUClast in C57BL/6 mouse brain at 23.4 mg/kg, iv administered as single dose measured 24 hrs by UPLC-MS/MS analysis; assay type: ADME, organism-based; set-up: dose 23.4 mg/kg, route intravenous, time 0 - last; in short: as §3
[16] = Ratio of AUClast in brain to plasma in C57BL/6 mouse at 23.4 mg/kg, iv administered as single dose measured 24 hrs by UPLC-MS/MS analysis; assay type: ADME, organism-based; in short: as §3
[17] = Cmax in C57BL/6 mouse plasma at 23.4 mg/kg, sc administered as single dose measured 24 hrs by UPLC-MS/MS analysis; assay type: ADME, organism-based; set-up: dose 23.4 mg/kg, route subcutaneous
In short: (§4)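 15 animals dosed, 3 killed at each of 1, 2, 4, 6 and 24 h. Plasma and brain homogenate (ammonium formate, acidified organic extraction) assayed by UPLC-MS/MS, brain ng/g taken as ng/mL. Noncompartmental parameters exclude values above/below quantification limit or undetected. Kp = AUClast brain/plasma.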

[18] = AUClast in C57BL/6 mouse plasma at 23.4 mg/kg, sc administered as single dose measured 24 hrs by UPLC-MS/MS analysis; assay type: ADME, organism-based; set-up: dose 23.4 mg/kg, time 0 - last, route subcutaneous; in short: as §4
[19] = Cmax in C57BL/6 mouse brain at 23.4 mg/kg, sc administered as single dose measured 24 hrs by UPLC-MS/MS analysis; assay type: ADME, organism-based; set-up: dose 23.4 mg/kg, route subcutaneous; in short: as §4
[20] = AUClast in C57BL/6 mouse brain at 23.4 mg/kg, sc administered as single dose measured 24 hrs by UPLC-MS/MS analysis; assay type: ADME, organism-based; set-up: dose 23.4 mg/kg, time 0 - last, route subcutaneous; in short: as §4
[21] = Tmax in C57BL/6 mouse plasma at 23.4 mg/kg, po administered as single dose measured 24 hrs by UPLC-MS/MS analysis; assay type: ADME, organism-based; in short: as §4
[22] = Apparent half-life of the terminal disposition phase in C57BL/6 mouse plasma at 23.4 mg/kg, po administered as single dose measured 24 hrs by UPLC-MS/MS analysis; assay type: ADME, organism-based; conditions: read-out: t1/2 lambda z (converted); in short: as §4
[23] = Tmax in C57BL/6 mouse brain at 23.4 mg/kg, po administered as single dose measured 24 hrs by UPLC-MS/MS analysis; assay type: ADME, organism-based; in short: as §4

C[C@H](Cc1ccc(OCc2ccc(Br)c(Cl)c2)cc1)N(C)CC(=O)O
Cmax [1]: 16700 ng/mL
AUC(0-t) at 24 h [2]: 94800 ng·h/mL
Cmax [3]: 653 ng/mL
Cmax [4]: 7110 ng/mL
AUC(0-t) at 24 h [5]: 66900 ng·h/mL
Tmax [6]: 6 h
AUC(0-t) at 24 h [7]: 12900 ng·h/mL
Tmax [8]: 1 h
half-life [9]: 3.59 h

CN(CC(=O)O)[C@H](CC#N)Cc1ccc(OCc2ccc(Cl)c(Cl)c2)cc1
remaining at 1 h, 1 µM [10]: 39%
Cmax [11]: 52100 ng/mL
AUC(0-t) at 24 h [12]: 39100 ng·h/mL
Tmax [13]: 5 min
Cmax [14]: 305 ng/mL
AUC(0-t) at 24 h [15]: 183 ng·h/mL
Kp at 24 h [16]: 0.004
Cmax [17]: 13300 ng/mL
AUC(0-t) at 24 h [18]: 35100 ng·h/mL
Cmax [19]: 91.3 ng/mL
AUC(0-t) at 24 h [20]: 176 ng·h/mL
Tmax [21]: 1 h
half-life [22]: 2.93 h
Tmax [23]: 1 h
